For eleven compounds, viability, differential viability (reversal) and inhibition results are on record in PubChem BioAssay.

Active and inactive are the calls of the source.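 The calls were made as follows, unless noted: active = viability at or under a set limit in both replicates, limit being median viability minus 3 SD (cut at about 48% in these data, passing the limit was not always enough); inconclusive = at or under the limit in just one replicate; inactive = at or above the limit in both replicates.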

Assay [1] can be described thus: SK-BR-3 cell growth inhibitors, pilot screen, 24 h, human (AID 572;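 active = viability at or below 10% of carrier control in both of two separate runs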;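 also: compound exposure lasted between 18 and 24 h rather than exactly 24 h; 100% = carrier-treated control wells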). Particulars: SK-BR-3 viability, CellTiter-Glo luminescence, at 10 µM, stronger effect = lower value.
A short description of assay [2]: HUVEC growth inhibition – cell-based, human, primary screen (AID 575;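 active = viability at or below 30% in both replicate assays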;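 also: 100% = median of untreated cell wells with 0.1% DMSO on each plate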). Particulars: HUVEC proliferation, CellTiter-Glo luminescence, 72 h; at 10 µM; stronger effect = lower value. In outline:
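System – primary HUVEC, no more than 12 passages · Medium – Low-serum (2% FBS) EBM, supplemented · Times – 72 h exposure, 37 °C, 5% CO2, 30 min RT equilibration · Measured by – luminescent ATP assay · Read-out – % viability relative to median vehicle-well signal on each plate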

Assay [3] in a line: growth inhibitors of H69AR lung tumor, primary screen, human, duplicate replicates (AID 580).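 Also: 100% = mean luminescence of untreated wells and 0% = no signal.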 To be noted: H69AR lung tumor cells viability, ATP luminescence, 72 h; at 10 µM; stronger effect = lower value.
Assay [4] in a line: reversal of MRP1-mediated doxorubicin resistance, pilot screen, H69AR cells, doxorubicin co-treatment (AID 601;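 active = viability loss from added drug above about 55%, and viability with drug at most 40%, in both replicates, limit read from the data, passing the limit was not always enough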). Particulars: CellTiter-Glo, 72 h, at 10 µM; for differential viability (reversal): stronger effect = higher value. For orientation: In ATP-based viability assays light output follows the ATP content of the culture.
Assay [5] can be described thus: 384-well plate pilot, post-Golgi transport modulator project, inhibition of yeast transport mutant growth (AID 636; in the data active = inhibition above about 31%). Particulars: absorbance 615 nm, about 18 h, stronger effect = higher value.
A short description of assay [6]: growth suppression of yeast trafficking mutant, preliminary HTS, modulators of trafficking downstream of Golgi apparatus project, 1536-format plate, OD 615 nm (AID 637; in the data active = inhibition above about 30%). To be noted: yeast transport mutant growth, absorbance 615 nm, 18 h; stronger effect = higher value.
[7] abbreviates: H69AR cells + 2 uM doxorubicin, measured here: viability with 2 uM doxorubicin, stronger effect = lower value.
[8] abbreviates: H69AR cells, compound alone cytotoxicity.

The term viability denotes a read-out of living cells in per cent, often relative to untreated cells. Usually inhibition stands for the drop in the measured response relative to a control, in per cent.

On to `COc1cc(C2c3c(oc4c(C)cc(C)cc4c3=O)C(=O)N2Cc2cccnc2)ccc1O` (stereo not drawn), for which the viability is 78% (inactive) in assay [1]; 69.1% (inactive) in assay [2]; 80.2% (inactive) in assay [3]; 77.6% in assay [4] (setting [7]); 80.2% in assay [4] (setting [8]). For the same compound, in assay [4] (H69AR cells + 2 uM doxorubicin), the differential viability (reversal) was 2.59% (inactive). The results for the inhibition in assay [5] and in assay [6] were 0.13% (inactive) and 2.42% (inactive), respectively.
On to `COc1ccc(C(=O)NCCc2nnc(SCc3nc4ccccc4c(=O)[nH]3)n2C)cc1`, for which the viability in assay [1] is 101% (inactive); in assay [2] it was 67.3% (inactive); in assay [3], 83.4% (inactive); in assay [4] (setting [7]), 73.8%; in assay [4] (setting [8]) it was 83.4%. In addition, the differential viability (reversal) in assay [4] (H69AR cells + 2 uM doxorubicin) is 9.63% (inactive). Besides, the values for the inhibition in assay [5] and in assay [6] were -5.89% (inactive) and 2.42% (inactive), respectively.
As to `O=c1c2cc3ccccc3n2cnn1Cc1ccccc1F`, the viability was 100% (inactive) in assay [1]; 57.9% (inactive) in assay [2]; 11.3% (active) in assay [3]; 47.4% in assay [4] (setting [7]); 11.3% in assay [4] (setting [8]). Moreover, in assay [4] (H69AR cells + 2 uM doxorubicin), the differential viability (reversal) was -36.1% (inactive). For the same compound, the inhibition in assay [5] was -1.95% (inactive); in assay [6], 2.3% (inactive).
In the case of `O=C(Cn1c(=O)oc2ccccc21)N1CCN(c2ccccc2)CC1`, the viability was 94% (inactive) in assay [1]; 104% (inactive) in assay [2]; 88.8% (inactive) in assay [3]; 92.1% in assay [4] (setting [7]); 88.8% in assay [4] (setting [8]). Also, in assay [4] (H69AR cells + 2 uM doxorubicin), the differential viability (reversal) is -3.33% (inactive). Moreover, the inhibition in assay [5] is -8.63% (inactive); in assay [6] it was 8.18% (inactive).
As for `C/C(=N\O)C(=O)C(CN1CCCCC1)CN1CCCCC1`, the viability in assay [1] was 116% (inactive); in assay [2], 95.6% (inactive); in assay [3], 8.43% (active); in assay [4] (setting [7]) it was 2.52%; in assay [4] (setting [8]), 8.43%. Further, in assay [4] (H69AR cells + 2 uM doxorubicin), the differential viability (reversal) is 5.9% (inactive). In addition, the inhibition is 1.95% (inactive) in assay [5] and -7% (inactive) in assay [6].
Consider `CCCNC(=O)NC1C(NC(=O)NCCC)N(C)C(=O)N1C` (stereo not drawn), for which the viability is 86% (inactive) in assay [1]; 104% (inactive) in assay [2]; 105% (inactive) in assay [3]; 90.7% in assay [4] (setting [7]); 105% in assay [4] (setting [8]). Besides, the differential viability (reversal) in assay [4] (H69AR cells + 2 uM doxorubicin) was 14.2% (inactive). The inhibition in assay [5] is -1.04% (inactive); in assay [6], -0.49% (inactive).
`Cc1ccn2cc(CCNC(=O)CC(C)(C)C)nc2c1`: the viability in assay [1] is 89% (inactive); in assay [2] it was 113% (inactive); in assay [3] it was 97.9% (inactive); in assay [4] (setting [7]), 88.6%; in assay [4] (setting [8]), 97.9%. The differential viability (reversal) in assay [4] (H69AR cells + 2 uM doxorubicin) is 9.27% (inactive). Besides, the inhibition in assay [5] was -4.19% (inactive); in assay [6], -2.36% (inactive).
For `COc1ccc(C2C(C(=O)c3sc(C)nc3C)=C(O)C(=O)N2CCN(C)C)cc1` (stereo not drawn), the viability in assay [1] was 106% (inactive); in assay [2] it was 106% (inactive); in assay [3], 93.1% (inactive); in assay [4] (setting [7]) it was 80.7%; in assay [4] (setting [8]) it was 93.1%. Besides, the differential viability (reversal) in assay [4] (H69AR cells + 2 uM doxorubicin) was 12.4% (inactive). Also, the inhibition in assay [5] is -8% (inactive); in assay [6], 4.36% (inactive).
On to `CCOC(=O)CC(=O)CSc1nc(-c2cccnc2)ccc1C#N`, for which the viability in assay [1] is 118% (inactive); in assay [2] it was 98.6% (inactive); in assay [3], 68.4% (inactive); in assay [4] (setting [7]), 92.4%; in assay [4] (setting [8]), 68.4%. Besides, in assay [4] (H69AR cells + 2 uM doxorubicin), the differential viability (reversal) was -24% (inactive). For the same compound, the inhibition was -3.97% (inactive) in assay [5] and 0% (inactive) in assay [6].
As to `NC(=O)c1c(NC(=O)Cc2cccs2)sc2c1CCC2`, the viability is 103% (inactive) in assay [1]; 97.3% (inactive) in assay [2]; 94.3% (inactive) in assay [3]; 91.3% in assay [4] (setting [7]); 94.3% in assay [4] (setting [8]). Besides, the differential viability (reversal) in assay [4] (H69AR cells + 2 uM doxorubicin) was 3.05% (inactive). Further, the inhibition in assay [5] was -0.27% (inactive); in assay [6], -6.94% (inactive).
Consider `CCN(CC)CCCN1C(=O)C(=O)/C(=C(/O)c2ccc3c(c2)OCO3)C1c1ccccn1` (stereo not drawn), for which the viability in assay [1] is 97% (inactive); in assay [2], 82.4% (inactive); in assay [3], 93.3% (inactive); in assay [4] (setting [7]), 88.6%; in assay [4] (setting [8]) it was 93.3%. Besides, the differential viability (reversal) in assay [4] (H69AR cells + 2 uM doxorubicin) is 4.7% (inactive). For the same compound, the figures for the inhibition in assay [5] and in assay [6] were -5.89% (inactive) and 0.32% (inactive), respectively.
